{"data": "Results of several laboratories", "FLT3 D835H": "Receptor-type tyrosine-protein kinase FLT3 (FLT3, Homo sapiens, UniProt P36888, D835H)", "FLT3 F691L/ITD": "Receptor-type tyrosine-protein kinase FLT3 (FLT3, Homo sapiens, UniProt P36888, F691L/ITD)", "FLT3 K663Q": "Receptor-type tyrosine-protein kinase FLT3 (FLT3, Homo sapiens, UniProt P36888, K663Q)", "FLT3": "Receptor-type tyrosine-protein kinase FLT3 (FLT3, Homo sapiens, UniProt P36888)", "FLT3 D835V": "Receptor-type tyrosine-protein kinase FLT3 (FLT3, Homo sapiens, UniProt P36888, D835V)", "FLT3 N841I": "Receptor-type tyrosine-protein kinase FLT3 (FLT3, Homo sapiens, UniProt P36888, N841I)", "note": "Lines come from different studies, so protocols differ."}
{"SMILES": "COc1ccnn2ncc(-c3ccnc(N(C)C)n3)c12", "target": "FLT3 D835H", "effect on": "binding", "concentration": "1 µM", "measurement": "remaining binding", "value": "100%"}
{"SMILES": "O=C(Nc1ccc(Oc2ccc(F)cc2)cc1)N1CCc2ncccc2[C@H]1c1ccc(F)cc1", "target": "FLT3 F691L/ITD", "effect on": "cell-free assay", "method": "competition with immobilised ligand", "concentration": "1 µM", "measurement": "remaining binding", "value": "93%"}
{"SMILES": "Cc1ccc(C(=O)Nc2ccc(CN3CCN(C)CC3)c(C(F)(F)F)c2)cc1C#Cc1cnc2cccnn12", "target": "FLT3 K663Q", "effect on": "enzyme activity", "mode": "inhibitor", "concentration": "23.5 nM", "measurement": "remaining activity", "value": "6.3%"}
{"SMILES": "CC(C)CC(=O)N1CCc2nc(-c3ccc(Br)cc3)nc(N(C)Cc3ccccc3)c2C1", "target": "FLT3 F691L/ITD", "effect on": "cell-free assay", "method": "competition with immobilised ligand", "concentration": "0.1 µM", "measurement": "remaining binding", "value": "68%"}
{"SMILES": "N[C@@H]1CCN(c2nccc(-c3cnn4ncccc34)n2)C1", "target": "Receptor-type tyrosine-protein kinase FLT3, autoinhibited (FLT3, Homo sapiens, UniProt P36888)", "effect on": "binding", "concentration": "1 µM", "measurement": "remaining binding", "value": "100%"}
{"SMILES": "CCOCCn1cc(C(=O)Nc2ccc(-n3nc(-c4cccnc4)cc3C(F)(F)F)cn2)ccc1=O", "target": "FLT3 D835H", "effect on": "cell-free assay", "method": "competition with immobilised ligand", "concentration": "1 µM", "measurement": "remaining binding", "value": "87%"}
{"SMILES": "Cc1ccc(NC(=O)c2ccc(C)c(C(F)(F)F)c2)cc1C#Cc1nn(C2CCC(O)CC2)c2ncnc(N)c12 (stereo not drawn)", "target": "FLT3", "effect on": "cell-free assay", "concentration": "10 µM", "measurement": "remaining signal", "value": "73%"}
{"SMILES": "Cc1ccc(Nc2nccc(N(C)c3ccc4c(C)n(C)nc4c3)n2)cc1S(N)(=O)=O", "target": "FLT3", "effect on": "enzyme activity", "mode": "inhibitor", "concentration": "0.5 µM", "measurement": "remaining activity", "value": "40.7%"}
{"SMILES": "Nc1ncnc2occ(-c3ccc(NC(=O)Nc4cc(C(F)(F)F)ccc4F)cc3)c12", "target": "FLT3 D835V", "effect on": "cell-free assay", "mode": "inhibitor", "concentration": "20 µM", "measurement": "remaining signal", "value": "0%"}
{"SMILES": "COc1cc(Cl)c(C(=O)N[C@@H](CN[C@H]2CC[C@@H](N)CC2)Cc2ccc(C#N)cc2)cc1-c1ccc(CN[C@H](C)c2ccc(C)cc2)o1", "target": "FLT3", "effect on": "enzyme activity", "mode": "inhibitor", "concentration": "1 µM", "measurement": "remaining activity", "value": "103%"}
{"SMILES": "C[C@H]1CCN(c2nccc(-c3cnn4ncccc34)n2)C1", "target": "FLT3 N841I", "effect on": "binding", "concentration": "1 µM", "measurement": "remaining binding", "value": "100%"}
{"SMILES": "O=C1CCc2cc(Nc3cc(OC4CCOCC4)c([N+](=O)[O-])cc3Cl)ccc2N1", "target": "FLT3 D835H", "effect on": "cell-free assay", "method": "competition with immobilised ligand", "concentration": "1 µM", "measurement": "remaining binding", "value": "99%"}
{"SMILES": "Cc1cnc(Nc2ccc(C(=O)N3CCC(N4CCCC4)CC3)cc2)nc1-c1cc2ccccc2s1", "target": "FLT3", "effect on": "binding", "method": "competition with immobilised ligand", "concentration": "1 µM", "measurement": "remaining binding", "value": "1.6%"}
{"SMILES": "C[S+]([O-])c1ccc(-c2nc(-c3ccncc3)c(-c3ccc(F)cc3)[nH]2)cc1 (stereo not drawn)", "target": "FLT3", "effect on": "cell-free assay", "concentration": "0.5 µM", "measurement": "remaining signal", "value": "91.5%"}
{"SMILES": "O=C(Nc1cnn(-c2csc(C(=O)NC3COC3)c2)c1)Nc1c(F)cccc1Cl", "target": "FLT3", "effect on": "enzyme activity", "mode": "inhibitor", "concentration": "5 µM", "measurement": "remaining activity", "value": "99.2%"}
{"SMILES": "CN(c1ccnc(CNc2nc(Nc3ccc4c(c3)CC(=O)N4)ncc2C(F)(F)F)n1)S(C)(=O)=O", "target": "FLT3 K663Q", "effect on": "cell-free assay", "method": "competition with immobilised ligand", "concentration": "1 µM", "measurement": "remaining binding", "value": "16%"}
{"SMILES": "Cc1[nH]c(/C=C2\\C(=O)Nc3ccc(F)cc32)c(C)c1C(=O)N[C@H]1CCN(C(=O)N(C)C)C1", "target": "FLT3", "effect on": "enzyme activity", "mode": "inhibitor", "concentration": "0.1 µM", "measurement": "remaining activity", "value": "3%"}
{"SMILES": "CN(CCCC(F)(F)F)c1nccc(-c2cnn3ncccc23)n1", "target": "FLT3 N841I", "effect on": "binding", "concentration": "1 µM", "measurement": "remaining binding", "value": "100%"}
{"SMILES": "CS(=O)(=O)N1CCCC(NC(=O)[C@H](CCC2CCCCC2)NC(=O)c2ccc(CNc3ncnc4c3nnn4-c3ccccc3)cc2)C1 (stereo partly drawn)", "target": "FLT3", "effect on": "cell-free assay", "method": "competition with immobilised ligand", "concentration": "0.1 µM", "measurement": "remaining binding", "value": "82%"}
{"SMILES": "CN(c1nccc(-c2cnn3ncccc23)n1)C1CC1", "target": "FLT3", "effect on": "binding", "concentration": "1 µM", "measurement": "remaining binding", "value": "65%"}
{"SMILES": "CC(C)(C)c1nc2c(s1)c1nc(N)ncc1c1ccc(NS(=O)(=O)c3c(F)cccc3F)c(F)c12", "target": "FLT3", "effect on": "enzyme activity", "mode": "inhibitor", "method": "radiometric", "concentration": "1 µM", "measurement": "remaining activity", "value": "104%"}
{"SMILES": "Cc1c(NC(=O)c2cc(C(N)=O)nc3cc(F)ccc23)c(C(F)(F)F)nn1Cc1ccc(C(C)(C)C)cc1", "target": "FLT3", "effect on": "cell-free assay", "method": "competition with immobilised ligand", "concentration": "1 µM", "measurement": "remaining binding", "value": "100%"}
{"SMILES": "CC1CCCN1c1nccc(-c2cnn3ncccc23)n1 (stereo not drawn)", "target": "FLT3 D835V", "effect on": "binding", "concentration": "1 µM", "measurement": "remaining binding", "value": "79%"}
{"SMILES": "O=C(c1ccc(Nc2ncc(Cl)c(-c3cc4ccccc4s3)n2)cc1)N1CCC(N2CCCC2)CC1", "target": "Receptor-type tyrosine-protein kinase FLT3 (FLT3, Homo sapiens, UniProt P36888, R834Q)", "effect on": "binding", "method": "competition with immobilised ligand", "concentration": "1 µM", "measurement": "remaining binding", "value": "11%"}
